Activity calls are given as the source filed them.
How the values were obtained:
L6 [1] = assay: Increase in protein synthesis in rat L6 cells assessed as [3H]-phenylalanine incorporation at 0.3 to 30 uM after 4 hrs by scintillation counting relative to control
L6 [2] = assay: Cytotoxicity against rat L6 cells up to 30 uM after 24 hrs by MTT assay; type: cell-based; conditions: l6, 24 h
Method in brief: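 Fully differentiated L6 myotubes (myoblasts fused after 7–9 d in 2% serum) treated with compounds up to 30 μM against 0.1% ethanol vehicle. Viability by MTT assay in triplicate, read at 550 nm, alongside cytological observation.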

Rattus norvegicus [3] = assay: Induction of Myf6 mRNA expression in Wistar rat at 60 mg/kg, po qd for 24 days by RT-PCR analysis relative to control; type: functional
Method in brief: (§1)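 Gastrocnemius muscle from male Wistar rats dosed orally with 60 mg/kg daily for 24 d, or vehicle. Conventional RT-PCR on individual muscle samples (n=5 per group), duplicate determinations. Compared with control by Student t test.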

Rattus norvegicus [4] = assay: Anabolic effect in Wistar rat assessed as increase in lean body mass at 60 mg/kg, po qd for 24 days; type: functional
L6 [5] = assay: Increase in protein synthesis in rat L6 cells assessed as [3H]-phenylalanine incorporation at 10 uM after 4 hrs by scintillation counting relative to control; type: functional
Method in brief: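 L6 myotubes (differentiated in 2% serum) washed with serum-free DMEM. Incubated 4 h with 0.5 μCi/mL [3H]-phenylalanine plus vehicle (0.1% ethanol), compound (0.3–30 μM, or 10 μM), or 6.5 nM IGF-1. Protein precipitated with 5% TCA, dissolved in 0.5 N NaOH, scintillation-counted, normalized to mg protein (BCA). Triplicate; ANOVA/Dunnett.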

L6 [6] = assay: Activation of Akt phosphorylation at Ser473 in rat L6 cells at 10 uM after 1 hr by Western blot analysis; type: cell-based
Method in brief: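 Differentiated L6 myotubes exposed to 10 μM compound for 1 h; IGF-1 6.5 nM for 10 min served as positive control. Lysis in ice-cold RIPA with 10 mM NaF, 2 mM orthovanadate, 1 mM PMSF and protease inhibitors, spun 12,000 g 20 min 4°C. Lysates normalized to 50 μg soluble protein, immunoblotted for phospho-Akt (Ser473); stripped blots reprobed for total Akt as loading control; ECL detection.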

Rattus norvegicus [7] = assay: Effect on Eif2b1 gene expression in Wistar rat at 60 mg/kg, po qd for 24 days by PCR analysis relative to control; type: functional, organism-based; set-up: dose 60 mg/kg
Method in brief: (§2)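 Male Wistar rats gavaged daily 24 d with 60 mg/kg or vehicle (5% DMSO in corn oil). RNA from pooled (n=5) frozen gastrocnemius samples run on a rat insulin signaling PCR array (84 genes). Fold change computed as 2^(-ΔCt), with a 4-fold threshold.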

L6 [8] = assay: Decrease in protein degradation in rat L6 cells assessed as release of acid-soluble [3H]-phenylalanine into the media normalized by total protein at 0.3 to 20 uM after 4 hrs by scintillation counting relative to control; type: functional, cell-based
Method in brief: (§3)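 L6 myoblasts differentiated 7–9 d in 2% serum into myotubes. Proteins labelled 16 h with 1.5 μCi/mL [3H]-phenylalanine, then washed. Cells treated 4 h in serum-free medium with vehicle (0.1% ethanol), compound (0.3–30 μM; single-point screen 10 μM), or 10 nM insulin. Medium TCA-precipitated and released [3H]-phenylalanine counted, normalized to mg cell protein (BCA). Triplicate; one-way ANOVA with Dunnett's test.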

Rattus norvegicus [9] = assay: Induction of Myod1 mRNA expression in Wistar rat at 60 mg/kg, po qd for 24 days by RT-PCR analysis relative to control; type: functional
Method in brief: as §1

Rattus norvegicus [10] = assay: Induction of Myf5 mRNA expression in Wistar rat at 60 mg/kg, po qd for 24 days by RT-PCR analysis relative to control; type: functional
Method in brief: as §1

Rattus norvegicus [11] = assay: Upregulation of Igf2 gene expression in Wistar rat at 60 mg/kg, po qd for 24 days by PCR analysis relative to control; type: functional
Method in brief: as §1

Rattus norvegicus [12] = assay: Upregulation of Srebf1 gene expression in Wistar rat at 60 mg/kg, po qd for 24 days by PCR analysis relative to control; type: functional
Method in brief: as §2

Rattus norvegicus [13] = assay: Upregulation of Fbp2 gene expression in Wistar rat at 60 mg/kg, po qd for 24 days by PCR analysis relative to control; type: functional
Method in brief: as §2

Rattus norvegicus [14] = assay: Induction of Myog mRNA expression in Wistar rat at 60 mg/kg, po qd for 24 days by RT-PCR analysis relative to control; type: functional
Method in brief: as §1

Rattus norvegicus [15] = assay: Upregulation of Igfbp1 gene expression in Wistar rat at 60 mg/kg, po qd for 24 days by PCR analysis relative to control; type: functional
Method in brief: as §2

Rattus norvegicus [16] = assay: Upregulation of Adar1d gene expression in Wistar rat at 60 mg/kg, po qd for 24 days by PCR analysis relative to control; type: functional
Method in brief: as §2

Rattus norvegicus [17] = assay: Anabolic effect in Wistar rat assessed as increase in limb grip strength at 60 mg/kg, po qd for 24 days; type: functional, organism-based; set-up: dose 60 mg/kg
L6 [18] = assay: Decrease in protein degradation in rat L6 cells assessed as release of acid-soluble [3H]-phenylalanine into the media normalized by total protein at 1 uM after 4 hrs by scintillation counting relative to control; type: functional; set-up: scale not given: the % may be the effect or the level left
Method in brief: as §3

L6 [19] = assay: Decrease in protein degradation in rat L6 cells assessed as release of acid-soluble [3H]-phenylalanine into the media normalized by total protein at 10 uM after 4 hrs by scintillation counting relative to control; type: functional; set-up: scale not given: the % may be the effect or the level left
Method in brief: as §3

NIH3T3 [20] = assay: Cytotoxicity against mouse NIH/3T3 cells at 0.3 to 30 uM after 24 hrs by MTT assay; type: cell-based; conditions: nih3t3, 24 h
Method in brief: (§4)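 NIH-3T3 murine fibroblasts grown in DMEM with 10% FBS at 37°C in 5% CO2. Exposed to 0.3–30 μM for 24 h at 37 °C. MTT read at 550 nm. Absorbance expressed relative to vehicle control cells (taken as 100% proliferation). n=6 from repeated experiments.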

NIH3T3 [21] = assay: Cytotoxicity against mouse NIH/3T3 cells after 24 hrs by MTT assay; type: cell-based; conditions: NIH3T3, 24 h
Method in brief: as §4

| Compound | Activity (L6 [2]) | Activity (L6 [5]) [%] | Activity (L6 [6]) | Activity (L6 [19]) [%] | Activity (NIH3T3 [20]) | also measured |
| --- | --- | --- | --- | --- | --- | --- |
| CC[C@@H](C(C)C)[C@H](O)[C@@H](O)[C@@H](C)[C@H]1CC[C@H]2[C@@H]3COC(=O)[C@H]4C[C@H](O)[C@H](O)C[C@]4(C)[C@H]3CC[C@]12C | Non-toxic | 37 | Active | -24 | Non-toxic | Activity (L6 [1]): 36.9%; fold change (FC) (Rattus norvegicus [3]): 1.3; Activity (Rattus norvegicus [4]): 14.2%; Activity (Rattus norvegicus [7]): inactive; Activity (L6 [8]): Dose-dependent effect; fold change (FC) (Rattus norvegicus [9]): 2.1; fold change (FC) (Rattus norvegicus [10]): 1.3; fold change (FC) (Rattus norvegicus [11]): 1.4; fold change (FC) (Rattus norvegicus [12]): 2.5; fold change (FC) (Rattus norvegicus [13]): 4.5; fold change (FC) (Rattus norvegicus [14]): 1.7; fold change (FC) (Rattus norvegicus [15]): 2.5; fold change (FC) (Rattus norvegicus [16]): 6.5; Activity (Rattus norvegicus [17]): Active; Activity (L6 [18]): 8.2% |
| CC[C@@H](C(C)C)[C@H](O)[C@@H](O)[C@@H](C)[C@H]1CC[C@H]2[C@@H]3CC(=O)[C@H]4C[C@H](O)[C@H](O)C[C@]4(C)[C@H]3CC[C@]12C | Non-toxic | 41 | Active | -23 | Non-toxic | Activity (L6 [1]): 40.7%; Activity (L6 [8]): Dose-dependent effect; Activity (L6 [18]): 8.7% |
| CC[C@@H](C(C)C)[C@H](O)[C@@H](O)[C@@H](C)[C@H]1CC[C@H]2[C@@H]3CC(=O)[C@H]4C[C@H](F)CC[C@]4(C)[C@H]3CC[C@]12C | Non-toxic | 23 | Active | -16 | Toxic | – |
| CC[C@H](C(C)C)[C@H](O)[C@@H](O)[C@@H](C)[C@H]1CC[C@H]2[C@@H]3COC(=O)[C@H]4C[C@H](F)CC[C@]4(C)[C@H]3CC[C@]12C | Non-toxic | 25 | Active | -21 | Toxic | – |
| CC(C)[C@@H](C)[C@H](O)[C@@H](O)[C@@H](C)[C@H]1CC[C@H]2[C@@H]3COC(=O)[C@H]4C[C@H](O)[C@H](O)C[C@]4(C)[C@H]3CC[C@]12C | Non-toxic | 4 | Active | -6 | – | – |
| CC[C@@H](C(C)C)[C@H](O)[C@@H](O)[C@@H](C)[C@H]1CC[C@H]2[C@@H]3CNC(=O)[C@H]4C[C@H](O)[C@H](O)C[C@]4(C)[C@H]3CC[C@]12C | Non-toxic | 21 | Active | -1 | – | IC50 (NIH3T3 [21]): 12.5 µM |
| CC(C)[C@@H](C)[C@@H](O)[C@H](O)[C@@H](C)[C@H]1CC[C@H]2[C@@H]3COC(=O)[C@H]4C[C@H](O)[C@H](O)C[C@]4(C)[C@H]3CC[C@]12C | Non-toxic | 12 | Active | -7 | – | – |
| CC[C@@H](C(C)C)[C@@H](O)[C@H](O)[C@@H](C)[C@H]1CC[C@H]2[C@@H]3COC(=O)[C@H]4C[C@H](O)[C@H](O)C[C@]4(C)[C@H]3CC[C@]12C | Non-toxic | 13 | Active | -15 | – | – |
| CC[C@@H](C(C)C)[C@H](O)[C@@H](O)[C@@H](C)[C@H]1CC[C@H]2[C@@H]3CC(=O)N[C@H]4C[C@H](O)[C@H](O)C[C@]4(C)[C@H]3CC[C@]12C | Non-toxic | 3 | Active | -14 | – | – |

From ChEMBL document CHEMBL1799978, “Akt-dependent anabolic activity of natural and synthetic brassinosteroids in rat skeletal muscle cells” (J Med Chem, 2011)
